PTEN del growth = suppresses growth of cells with PTEN deletion; viability, % at 10 µM; actives 1.2% (n = 140,000); HCT116 PTEN-null viability, CellTiter-Glo, 60 h; hits give low values;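 active = viability at or below a set limit, 4 SD under the median of all tested compounds, cut at about 3.7% in these data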;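 also: PTEN knockout HCT116 line with beta catenin targeted HCT116 as companion control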
Fibroblast inh = blocks proliferation of human lung fibroblasts | actives 1.1% (n = 85,000) | LL 47 human lung fibroblast viability, ATP luminescence; hits give low values | viability, % at 10 µM;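 active = viability at or below 50% in the single dose screen; inactive = viability above 50%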;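 also: compound exposure lasted 72 h before the ATP readout; 100% = median luminescence of untreated cell-only wells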
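Material: Human LL 47 lung fibroblast cells | Input: 1,150 cells/well | Buffer or medium: IMEM plus 15% FBS | Compound dosing: 0.1% DMSO in all compound wells | Times: Overnight cell rest, 72 h compound treatment at 37 °C | Signal: CellTiter-Glo luminescence measuring cellular ATP | Measure: % viability versus median cells-only luminescence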
HUVEC prolif 384 = human endothelial cell proliferation inhibition | HUVEC proliferation, CellTiter-Glo luminescence, 72 h; hits give low values | viability, % at 10 µM (by protocol) | actives 1.1% (n = 86,000) | AID 648;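 active = viability at or below 30%; inactive = viability above 30%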;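 also: 100% = median luminescence of DMSO-only cell control wells on each plate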
H69AR growth 86K = blocks growth of human H69AR lung tumor cells; actives 6% (n = 85,000); H69AR lung tumor viability, ATP luminescence, 72 h; hits give low values; viability, % at 10 µM;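 active = viability at or below 40%; inactive = viability above 40%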;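 also: multidrug resistant small cell line overexpressing MRP-1 efflux transporter; 100% = mean luminescence of untreated control wells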
bCat KO growth = beta-catenin-lacking colon tumor cell growth suppression. HCT116 beta-catenin knockout viability, CellTiter-Glo, 60 h; hits give low values. viability, % at 10 µM. actives 1.5% (n = 140,000);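 active = viability at or under a set limit, the compound median less 4 SD, cut at about 6% in these data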;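 also: 0% = Hyamine 1622 control at 20 µM and 100% = untreated cell control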
Active calls of the source: *. The full list was thinned out, with hits kept by preference.

How did CCC1CSC(Nc2ccc(C(=O)/C=C/c3ccc(OC)c(OC)c3)cc2)=N1 (centres undefined) do in these assays?
PTEN del growth: 3.4*; bCat KO growth: 3.0*

Results for CCOC(=O)c1c(C)[nH]c(C(=O)CN2C(=O)NC(C)(c3ccc(C)cc3)C2=O)c1C (centres undefined) ?
PTEN del growth: 51; Fibroblast inh: 107; HUVEC prolif 384: 97; H69AR growth 86K: 39*; bCat KO growth: 59

Results for COc1cccc(C2CC(c3c(-c4ccccc4)c4cc(Cl)ccc4[nH]c3=O)=NN2S(C)(=O)=O)c1OC (centres undefined) ?
PTEN del growth: 37; Fibroblast inh: 91; HUVEC prolif 384: 56; H69AR growth 86K: 22*; bCat KO growth: 55

What do the screens show for `COc1ccccc1OCC(=O)NC1CCCCCC1`?
PTEN del growth: 100; Fibroblast inh: 99; HUVEC prolif 384: 97; H69AR growth 86K: 99; bCat KO growth: 95

What do the screens show for `CCN(CC)c1ccc(NC(=O)Nc2ccccc2C(F)(F)F)cc1`?
PTEN del growth: 96; bCat KO growth: 97

How did N=c1c2c(-c3ccccc3)c(-c3ccccc3)n(Cc3ccco3)c2ncn1CCCn1ccnc1 do in these assays?
PTEN del growth: 2.1*; bCat KO growth: 2.2*

Results for CCn1c2ccccc2c2cc(NC(=O)CSc3nnc(-c4ccc(OC)cc4)n3N)ccc21 ?
PTEN del growth: 30; Fibroblast inh: 56; HUVEC prolif 384: 48; H69AR growth 86K: 27*; bCat KO growth: 35

Results for O=C(Nc1ccc(Cl)cc1)ON=C1CCCC1 ?
PTEN del growth: 92; bCat KO growth: 93

How did Cc1ccc(-c2nc3ccccc3s2)cc1S(=O)(=O)N1CCCC1 do in these assays?
PTEN del growth: 64; Fibroblast inh: 97; HUVEC prolif 384: 108; H69AR growth 86K: 32*; bCat KO growth: 67

What do the screens show for `COc1ccc(-c2cc(-c3ccc(OC)cc3)c(C#N)c(SC)n2)cc1`?
PTEN del growth: 64; Fibroblast inh: 100; HUVEC prolif 384: 73; H69AR growth 86K: 64; bCat KO growth: 64

How did CCOc1cc(-c2c(C#N)c(N)nc3c2CCc2ccccc2-3)ccc1O do in these assays?
PTEN del growth: 47; bCat KO growth: 50

How did O=C1CCCC(=O)C1=C1SCCS1 do in these assays?
PTEN del growth: 95; bCat KO growth: 91

How did CCOc1ccc(NCc2nnc(SCC(=O)Nc3nc(-c4ccccc4)cs3)n2-c2ccccc2)cc1 do in these assays?
PTEN del growth: 1.0*; bCat KO growth: 1.3*

What do the screens show for `CCOc1cc(-c2cc(-c3ccc(C)cc3)nc(N)c2C#N)ccc1O`?
PTEN del growth: 7; Fibroblast inh: 65; HUVEC prolif 384: 41; H69AR growth 86K: 6.9*; bCat KO growth: 8

Results for COc1ccccc1NC(=S)N1CCN(Cc2ccc3c(c2)OCO3)CC1 ?
PTEN del growth: 97; bCat KO growth: 87

What do the screens show for `O=C(c1ccccc1)c1coc2ccc(O)c(Cl)c12`?
PTEN del growth: 87; Fibroblast inh: 94; HUVEC prolif 384: 89; H69AR growth 86K: 62; bCat KO growth: 87

What do the screens show for `O=C1CC(c2ccccc2)CC2=C1CN(C1CCCCC1)CN2` (centres undefined)?
PTEN del growth: 32; Fibroblast inh: 70; HUVEC prolif 384: 71; H69AR growth 86K: 23*; bCat KO growth: 29

Results for N#CC(c1cccc(Cl)c1)c1ccc2c(C(F)(F)F)cc(C(F)(F)F)nc2n1 (centres undefined) ?
PTEN del growth: 1.0*; Fibroblast inh: 20*; HUVEC prolif 384: 14*; H69AR growth 86K: 4.3*; bCat KO growth: 0.8*

What do the screens show for `CSc1ccccc1NC(=O)Nc1ccc(Cl)cc1`?
PTEN del growth: 20; Fibroblast inh: 84; HUVEC prolif 384: 47; H69AR growth 86K: 35*; bCat KO growth: 29

Results for O=S(=O)(c1ccc(F)cc1)N(CCO)CC(O)Cn1c2ccccc2c2ccccc21 (centres undefined) ?
PTEN del growth: 76; Fibroblast inh: 99; HUVEC prolif 384: 55; H69AR growth 86K: 13*; bCat KO growth: 84

Results for COc1ccc(S(=O)(=O)N2CCCN(CC(=O)Nc3ccc4c(c3)OCO4)CC2)cc1 ?
PTEN del growth: 89; Fibroblast inh: 98; HUVEC prolif 384: 96; H69AR growth 86K: 51; bCat KO growth: 85

Results for O=C(CSc1nnc(-c2cccc(S(=O)(=O)N3CCCCC3)c2)o1)NCCC1=CCCCC1 ?
PTEN del growth: 82; Fibroblast inh: 108; HUVEC prolif 384: 80; H69AR growth 86K: 61; bCat KO growth: 100
